Screens: PubChem BioAssay, Sanford-Burnham Center for Chemical Genomics
hIAP activ: human IAP activators, primary screen, biochemical, luminescence, uHTS. activation factor at 10 µM. Intestinal-type alkaline phosphatase (Homo sapiens), P09923. 330,000 tested, 0.16% active. purified human IAP, CDP-Star luminescence, 30 min; active compounds read high; 1 = vehicle-only enzyme, 0 = enzyme-free background;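 active means activation factor of the enzyme at least 2-fold when tested at 20 µM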
Target sequence (P09923 whole entry, looked up): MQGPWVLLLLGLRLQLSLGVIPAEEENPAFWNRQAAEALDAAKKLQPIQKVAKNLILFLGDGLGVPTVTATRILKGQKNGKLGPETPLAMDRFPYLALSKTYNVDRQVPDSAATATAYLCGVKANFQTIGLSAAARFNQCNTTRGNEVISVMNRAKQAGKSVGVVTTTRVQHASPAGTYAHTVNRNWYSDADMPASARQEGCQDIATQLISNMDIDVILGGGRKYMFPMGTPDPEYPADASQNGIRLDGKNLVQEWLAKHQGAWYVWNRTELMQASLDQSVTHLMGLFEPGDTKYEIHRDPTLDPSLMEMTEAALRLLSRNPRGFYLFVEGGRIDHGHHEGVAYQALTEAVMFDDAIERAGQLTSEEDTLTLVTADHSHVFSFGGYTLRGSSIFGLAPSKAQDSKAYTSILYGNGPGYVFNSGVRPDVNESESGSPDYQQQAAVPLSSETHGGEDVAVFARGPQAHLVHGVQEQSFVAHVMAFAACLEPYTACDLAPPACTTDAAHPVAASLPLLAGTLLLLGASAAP
mIAP block: inhibitors of mouse IAP, primary screen, biochemical, luminescence, uHTS | intestinal alkaline phosphatase [Mus musculus] | purified mouse IAP, CDP-Star luminescence, 30 min | inhibition, % at 10 µM | 330,000 tested, 0.2% active | AID 2806, 2010;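 active means inhibition of at least 40% at 10 µM in the primary screen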;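 further: plate controls were DMSO with enzyme for no effect and no enzyme wells for full effect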
mIAP act: activators of mouse IAP, primary screen, biochemical, luminescence, uHTS. 330,000 tested, 0.24% active. muIAP, CDP-Star luminescence, 30 min; active compounds read high; 1 = vehicle-only enzyme signal, 0 = enzyme-free wells. activation factor at 10 µM. AID 2805, 2010;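 active means activation factor of at least 2 at 20 µM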
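also added = chemiluminescent substrate CDP-Star | test system = mouse IAP enzyme | signal = chemiluminescence readout | compound = DMSO-dissolved test compounds | incubation = 30 min at room temperature | benchmarks = DMSO wells, no-enzyme wells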
bIAP inhibitor: bovine intestinal alkaline phosphatase inhibitors, primary screen, selectivity assay for TNAP inhibitor project, biochemical, bovine IAP, CDP-star luminescence | alkaline phosphatase, intestinal [Bos taurus] | purified bovine IAP, 30 min | inhibition, % at 20 µM | 190,000 tested, under 10 active | AID 1019, 2008;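 active means over 50% inhibition of intestinal alkaline phosphatase at 20 µM in the single-dose screen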
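System: Purified bovine intestinal alkaline phosphatase (IAP) enzyme | Input: IAP diluted 1/65,000,000 in the well | Also added: CDP-star chemiluminescent phosphatase substrate, 30 µM final | Dosing: 20 µM single dose | Times: Enzyme reaction for 30 min at room temperature | Detection: Luminescence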
hIAP block: human IAP inhibitors, primary screen, biochemical, luminescence, uHTS; Intestinal-type alkaline phosphatase (Homo sapiens), P09923; purified IAP, CDP-Star luminescence, 30 min; inhibition, % at 10 µM; 330,000 tested, 0.12% active; AID 2544, 2010;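 active means inhibition reaching a set limit with compound at 10 µM in the primary screen, cut at about 35% in these data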;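 further: plate controls were DMSO wells with enzyme for no effect and no-enzyme buffer wells for full effect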
bIAP act: bovine intestinal alkaline phosphatase activators, primary screen, biochemical, bovine IAP, CDP-star luminescence | alkaline phosphatase, intestinal [Bos taurus] | activation factor at 20 µM | 200,000 tested, 0.17% active | AID 1016, 2008 | purified bovine IAP, 30 min; active compounds read high; fold of DMSO-control signal, blank-subtracted;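 active means activation factor of 2 or more at 20 µM, a signal rise over negative controls twice the positive control's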
mIAP inh conf: inhibitors of mouse IAP, confirmation, biochemical, luminescence, single concentration | shares compounds with mIAP block | purified mouse IAP, CDP-Star luminescence, 30 min | inhibition, % at 10 µM | 11,000 tested, 4.7% active;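 active means inhibition of at least 40% at 10 µM in either of the two replicates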;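 further: plate controls were DMSO wells with enzyme for no effect and buffer wells lacking enzyme for full effect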
An asterisk follows results filed as active; · = no result given. Rows were chosen to be rich in hits. Some 0.79% of all compounds tested hit in one or more screens of this group.

SMILES	hIAP activ	mIAP block	mIAP act	bIAP inhibitor	hIAP block	bIAP act	mIAP inh conf
CN(C)c1ccc(S(=O)(=O)N(C)C)cc1NC(=O)Cc1cccc2ccccc12	1.09	-14.7	1.15	·	-9.2	·	·
Cn1nc(OC(=O)Nc2ccccc2)cc1C(F)(F)F	1.34	-13.7	1.14	9.3	-33.9	0.9	·
Cc1ccc2[nH]c(=O)c(C(c3nnnn3CC3CCCO3)N3CCCc4ccccc43)cc2c1 (configuration not stated)	1.04	49.7*	0.503	9.7	-3.8	0.9	60.2*
COc1ccccc1CC(=O)N1CCN(C(=O)c2ccco2)CC1	1.08	-0.2	1	·	-7.7	·	·
CCOc1cc(/C=C2\SC(=S)N(Nc3ccccc3)C2=O)ccc1O	1.12	43.6*	0.564	5.9	-12.5	0.9	47.2*
O=C(NC(=S)Nc1ncc(Br)cc1Br)c1ccccc1	0.906	10.6	0.894	·	9.4	·	·
O=C1/C(=C\c2ccc(O)cc2)SC(=S)N1/N=C/c1ccc(O)cc1	0.844	48.9*	0.511	·	15.6	·	57.1*
COc1cc(OC)c(-c2c3cc(O)c(=O)cc-3oc3cc(O)c(O)cc23)cc1OC	1.14	44.3*	0.557	-1.9	-13.9	1	59.4*
Cc1csc2c(N3CCN(C(=O)NC(C)(C)C)CC3)ncnc12	0.975	0.8	0.992	·	2.5	·	·
NC(=O)c1sc2nc(-c3ccco3)ccc2c1N	1.05	43.9*	0.561	5.8	-5.0	0.9	52.0*
O=C(NCc1ccco1)c1nc2c(nnn2Cc2cccc(Cl)c2)c(=O)[nH]1	1.24	-9.3	1.09	-3.1	-24.0	1	·
CCOc1cc(Cl)c(S(=O)(=O)NCCCn2ccnc2)cc1Cl	1.06	-6.6	1.07	·	-6.3	·	·
CCN(CC#CCC1(O)c2ccccc2-c2ccccc21)C(C)C	1.09	-1.7	1.02	-5.8	-8.7	1.1	·
C[C@H]1CN([C@@H](C)CO)C(=O)c2cc(NC(=O)Nc3cccc4ccccc34)ccc2O[C@@H]1CN(C)Cc1ccc(-c2ccccc2)cc1	1.04	-287.9	3.88*	·	-4.1	·	-114.1
O=C(Nc1ccccc1C(=O)NC1CC1)c1ccc([N+](=O)[O-])o1	1.11	13.0	0.87	·	-10.6	·	·
Cn1cnnc1SCC(=O)N1CCN(C(=O)c2ccco2)CC1	0.912	-2.6	1.03	20.3	8.8	0.8	·
Cc1ccc(C)c(CN2CCC(CNC(=O)Nc3cccc(Cl)c3C)CC2)c1	1.66	-444.9	5.45*	·	-66.0	·	-147.2
O=C(Nc1ccc(Cl)cc1)Nc1cc(S(=O)(=O)N2CCOCC2)ccc1N1CCCC1	1.01	-191.3	2.91*	-16.9	-0.6	1.2	-115.5
CCc1ccc(C(C)NC(=S)NC2CCCCC2)cc1 (configuration not stated)	0.921	-24.6	1.25	·	7.9	·	·
COc1cccc(-n2cnc3c(sc4nc(N5CCOCC5)c5c(c43)CCCC5)c2=O)c1	0.945	1.1	0.989	-21.0	5.5	1.2	·
COc1ccc(-n2nnnc2/C=C\Nc2ccc(C)cc2)cc1	1.76	-13.2	1.13	·	-75.7	·	·
O=C(NC1CCCC1)C(c1ccc(F)cc1)N(Cc1ccc(F)cc1)C(=O)c1ccn[nH]1 (configuration not stated)	1.76	-119.8	2.2*	-142.1	-75.7	2.4*	-104.7
CC(C)c1ccc(S(=O)(=O)Nc2ccc(O)c(Sc3ncn[nH]3)c2)cc1	1.69	34.7	0.653	·	-68.9	·	·
N#CC1=C(N)C2=C(N3CCCCC3)CCCC2C1(C#N)C#N (configuration not stated)	1.02	23.2	0.768	·	-1.7	0.3	40.2*
CNC[C@@H]1Oc2c(NC(=O)Nc3ccccc3)cccc2C(=O)N([C@@H](C)CO)C[C@H]1C	1.09	-0.2	1	·	-9.3	·	·
SMILES	hIAP activ	mIAP block	mIAP act	bIAP inhibitor	hIAP block	bIAP act	mIAP inh conf
CCn1cc(CN2CCC(C(=O)Nc3cccc(-c4cccc(F)c4)c3)CC2)cn1	1.03	-103.8	2.04*	·	-2.7	·	-166.1
CC1CCCN(C(C(=O)Nc2ccc3c(c2)OCCO3)c2ccccc2)C1 (configuration not stated)	0.999	-22.0	1.22	-13.2	0.1	1.1	·
O=[N+]([O-])c1ccccc1NC(=S)N/N=C/c1ccc(O)c(O)c1	0.866	74.9*	0.251	18.4	13.4	0.8	72.1*
CCn1c(CSc2nc3ccccc3s2)nnc1SCC(=O)c1ccc(O)c(O)c1	0.992	44.1*	0.559	9.4	0.8	0.9	46.6*
O=C(Nc1ccc(Cl)c(Cl)c1)Nc1cc(S(=O)(=O)N2CCOCC2)ccc1N1CCCC1	1.43	-212.0	3.12*	24.6	-42.6	0.8	-153.0
COc1ccc2[nH]c3c(=O)n(CCCC(=O)NC4CCCCC4C)c(=S)[nH]c3c2c1 (configuration not stated)	1.26	17.3	0.827	·	-26.3	·	·
COc1ccc(-c2cc(=O)c3c(O)cc(O)cc3o2)cc1	0.88	3.0	0.97	·	12.0	·	·
